In the array DNA melting data of Ke et al. (doi:10.1101/2024.01.08.574731):

How the values were obtained:
[1] = melting temperature; fluorescence melt of hairpins on a sequencing array, two-state fit, raised by 9.35 °C to match UV melts; conditions: sodium 0.088 M
Procedure, shortened: (§1)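 Cy3 signals were normalised both to pre-quench Cy3 and to control constructs. They came from library hairpins carrying annealed Cy3 and quencher oligos on a sequenced MiSeq flow cell, imaged in 50 mM Na-HEPES pH 8.0, 25 mM NaCl, in 2.5 °C steps up to 60 °C. Bootstrapped two-state fits gave melting temperature and folding enthalpy, and four replicates were combined by inverse variance. Fitted temperatures were then raised by 9.35 °C to match UV melts.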

[2] = folding enthalpy; higher = less favourable; fluorescence melt of hairpins on a sequencing array, two-state fit; conditions: sodium 0.088 M
Procedure, shortened: as §1

Row | Sequence | Tm [1] [°C] | folding enthalpy [2] [kcal/mol]
1 | GTGCCGCGAAAGCGCCAC (((.(((....))).))) | 53.8 | -18.2
2 | GTTTCAGGAAACTGAAGC (.(((((....))))).) | 38.9 | -22.2
3 | GCGTAGTAACGC ((((....)))) | 53 | -22
4 | GCCCTGTCGAAAGACGGC (((..(((....)))))) | 44.5 | -15.4
5 | GCCTCGCGAAAGCTGGGC (((..((....))..))) | 55.4 | -22.2
6 | GGTGGGGGAAACCCTACC (((.(((....))).))) | 52.7 | -27.1
7 | GCCATGCGAAAGCGAGGC (((..((....))..))) | 60 | -21.6
8 | GATCGGAGATCCGATC ((((((....)))))) | 56 | -27.6
9 | GGATACGAAAGTATGTCC ((((((....)))..))) | 30.1 | -12.5
10 | GCCCCCGAAAGGGGAGGC ((((((....)))..))) | 59.9 | -13.8
11 | GTAGGGTCGAAAGACTAC (((..(((....)))))) | 32.5 | -12.2
12 | TGACTGAAAAGTCA (((((....))))) | 46 | -23.2
13 | GCGTACGGAAACGCACAC (.((.((....)).)).) | 38.1 | -12.6
14 | GAGGACGAAAGTCCCTC ((((((....))).))) | 51.2 | -11.3
15 | GCTAGCGGAAACACTAGC (((((.(....).))))) | 45.7 | -32.2
16 | GTGACTGGAAACGGTTAC ((.((.(....).)).)) | 36.9 | -8.77
17 | GGCTTGGAAACAAGCC ((((((....)))))) | 66.6 | -31.2
18 | GGCCGTGGAAACACAGCC (((.(((....))).))) | 50.1 | -36.8
19 | GTACCGAAAGGTAC (((((....))))) | 65.9 | -27
20 | GTCCAAGGAAACTTAGAC (((.(((....))).))) | 24.5 | -13.7
21 | GGCAAACGAAAGTTGCC (((.(((....)))))) | 59.6 | -33.3
22 | GAGAAAGGAAACTTTCCC (.(((((....))))).) | 25.1 | -12.3
23 | GCCGATGGAAACATTGGC (((.(((....))).))) | 54.6 | -55.2
24 | GGCCTTGGAAACAAAGCC (((.(((....))).))) | 38.9 | -25.8

Row | Sequence | Tm [1] [°C] | folding enthalpy [2] [kcal/mol]
25 | CTTGTGAAAACAAG (((((....))))) | 45.2 | -23.1
26 | GATCAGGGTGCTGATC ((((((....)))))) | 51.5 | -31.2
27 | GACTTCCGAAAGGAGTC (((.(((....)))))) | 46.4 | -24.8
28 | GAGCAAGGAAACTCGCTC ((((.((....)).)))) | 40.6 | -30.8
29 | GATCACTACAGTGATC ((((((....)))))) | 60.6 | -40.5
30 | GATCGTGGAAACACGATC (((((((....))))))) | 66.3 | -41.2
31 | GATCCACTTTTGGATC ((((((....)))))) | 50.6 | -34.6
32 | GCTACCGAAAGGTCAGC ((((((....))).))) | 48.7 | -21.4
33 | GTCATCGAAAGATAGGAC ((((((....)))..))) | 30.9 | -15.7
34 | GATCAATTGTTTGATC ((((((....)))))) | 46.1 | -35.9
35 | GCTCTAGAAATAGAGC ((((((....)))))) | 50.9 | -34.1
36 | GGTTAAGGAAACTTAGCC ((.((((....)))).)) | 38.5 | -28
37 | GTTGGAGGAAACTTCAAC ((((.((....)).)))) | 41.9 | -31.4
38 | GATCGAGGAAACTTGATC ((((.((....)).)))) | 44.3 | -28.7
39 | GCCCCACCGAAAGGTGGC (((..(((....)))))) | 40.7 | -4.81
40 | GTGCGACGAAAGTCCAC (((.(((....)))))) | 52 | -29.4
41 | GAACTGACGAAAGTCTTC (((..(((....)))))) | 23.7 | -8.83
42 | GCGAGCGGAAACGCCCGC (((.(((....))).))) | 58.4 | -35.4
43 | GTCAACGAAAGTTGGGAC ((((((....)))..))) | 32.7 | -11.5
44 | GATCTGCTCCCAGATC ((((((....)))))) | 47.9 | -37.1
45 | GTCTACGAAAGTAGGAC ((((((....))).))) | 44 | -16.5
46 | GTCTCCGAAAGGATAGAC ((((((....)))..))) | 41 | -23.8
47 | GCGTTGGGAAACTAACGC (((((.(....).))))) | 55.5 | -47.8
48 | GCGGTTGGCCGC ((((....)))) | 64.8 | -25.3

Row | Sequence | Tm [1] [°C] | folding enthalpy [2] [kcal/mol]
49 | GCAAAACGAAAGTTATGC (((.(((....))).))) | 45.8 | -28.9
50 | GATCCACGGTGGATC ((((((...)))))) | 50.6 | -43.6
51 | GATCTCATCCGAGATC ((((((....)))))) | 53.2 | -39.2
52 | GCACGGCGAAAGCCTAGC ((..(((....)))..)) | 39.5 | -14.4
53 | GATCGAATGCTCGATC ((((((....)))))) | 49.9 | -49.6
54 | GATCGACCTTTCGATC ((((((....)))))) | 50.6 | -42.9
55 | GTAGGCGAAAGCCATTAC ((((((....)))..))) | 23 | -7.44
56 | GATCCTTGTTAGGATC ((((((....)))))) | 52.8 | -34.8
57 | GGGCATGGAAACGTGCCC (((((.(....).))))) | 60 | -50.3
58 | GCGCGGCGAAAGCGACGC (((..((....))..))) | 63.2 | -15.2
59 | GCGTAAGACGC ((((...)))) | 53 | -21.3
60 | GTCGTGGGAAACCGTGAC (((..((....))..))) | 36.7 | -25.9
61 | CGGTCGGAAACGATTCCG ((((((....)))..))) | 43.9 | -19.8
62 | GTTGTCGCGAAAGCGAAC (((..(((....)))))) | 56.9 | -15.7
63 | GGTATCGAAAGATAAACC ((((((....)))..))) | 30.4 | -18.4
64 | GCCACAGGAAACTGCGGC (((.(((....))).))) | 52 | -56.4
65 | GATCCTAGATAGGATC ((((((....)))))) | 50.8 | -36.1
66 | GTGCACGAAAGTGTACAC ((((((....)))..))) | 51.8 | -17.1
67 | GATCCGCAGTCGGATC ((((((....)))))) | 55.9 | -35
68 | GATCCCCCTGGGGATC ((((((....)))))) | 67.5 | -36.1
69 | CGCGGATAACTCCGCG ((((((....)))))) | 62.2 | -38
70 | CGGTTGCGGAAACGCCCG (((..(((....)))))) | 46.5 | -22.3
